A selection: hits, their analogues and other compounds. The true share with any hit is near 1.2%.
ASAP1 inh: inhibitors of human ASAP1 ArfGAP activity; ASAP1-stimulated ARF1 GTP hydrolysis, GDP FP detection; actives 0.19% (n = 360,000); Q9ULH1; inhibition, % at 16.5 µM; in the data active = inhibition above about 25%;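 also: 0% = vehicle with enzyme and substrate and 100% = no enzyme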
Target sequence (Q9ULH1 325-724 limits assumed): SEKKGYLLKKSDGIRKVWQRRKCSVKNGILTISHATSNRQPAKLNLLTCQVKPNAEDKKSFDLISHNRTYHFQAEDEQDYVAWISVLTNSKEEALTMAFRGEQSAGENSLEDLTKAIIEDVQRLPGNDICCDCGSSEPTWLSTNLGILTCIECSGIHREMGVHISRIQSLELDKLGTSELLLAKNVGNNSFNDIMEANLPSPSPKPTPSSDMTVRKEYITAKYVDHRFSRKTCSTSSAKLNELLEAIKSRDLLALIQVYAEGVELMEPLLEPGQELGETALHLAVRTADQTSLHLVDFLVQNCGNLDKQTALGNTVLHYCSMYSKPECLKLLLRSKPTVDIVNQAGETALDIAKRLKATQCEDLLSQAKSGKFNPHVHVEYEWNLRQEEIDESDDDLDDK
PREPL inh: inhibitors of human prolyl oligopeptidase-like enzyme PREPL. Q4J6C6. recombinant PREPL, fluorescence polarization activity-based probe. inhibition, % at 5.96 µM. actives 0.68% (n = 320,000); in the data active = inhibition above about 43%;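 also: 0% = enzyme with DMSO and 100% = wells lacking enzyme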
IDE inh: cellular human IDE inhibition; actives 0.41% (n = 320,000); inhibition, % at 5.59 µM; AID 434962; P14735; HEK cells, FAbetaB cleavage, fluorescence polarization;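 active = percent inhibition above the average of all tested compounds plus 3 SD, set per screening campaign, cut at about 16% in these data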;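 also: IDE supplied by intact live HEK cells; FP after avidin binding of uncleaved biotin substrate so inhibition keeps polarization high; 0% = DMSO wells and 100% = 60 µM reference IDE inhibitor Ii1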
ARFGAP1 inhibitor: rat ARFGAP1 inhibition | actives 0.26% (n = 360,000) | Arfgap1-stimulated ARF1 GTP hydrolysis, GDP FP detection | Q62848 | inhibition, % at 16.5 µM;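 active = inhibition above a per-plate limit, mean inhibition of low control wells plus 3 SD, cut at about 25% in these data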;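 also: 0% = DMSO wells with enzyme and 100% = wells lacking Arfgap1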
Target sequence (Q62848 1-136 limits assumed): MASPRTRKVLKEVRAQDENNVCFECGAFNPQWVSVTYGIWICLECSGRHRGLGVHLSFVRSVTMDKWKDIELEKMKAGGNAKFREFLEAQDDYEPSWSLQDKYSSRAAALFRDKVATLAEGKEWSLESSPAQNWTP
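Material: rat Arfgap1 GAP domain (His6, aa 1-136), purified enzyme. Also added: human ARF1(Δ1-17)-GTP substrate. Compound dosing: 16.5 µM single point, 1.26% DMSO. Timing: enzyme reaction 120 min at 25 °C after 20 min preincubation. Signal: GDP detection by fluorescence polarization. Read-out basis: percent inhibition of GAP-stimulated GDP formation, scaled between DMSO and no-Arfgap1 medians.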
IDE cell activ: activators of human insulin-degrading enzyme in cells | P14735 | HEK cells, FAbeta-B cleavage, fluorescence polarization; 0% vehicle, 100% cell-free pure enzyme wells | activation, % at 5.96 µM | actives 0.073% (n = 340,000) | AID 493087;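 active = activation above the mean of all tested compounds plus 3 SD, set per screening campaign, cut at about 17% in these data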
IDE cell inh cf: cellular human IDE inhibition, confirmation; shares compounds with IDE inh; HEK cells, FAbetaB cleavage, fluorescence polarization; inhibition, % at 5.59 µM; actives 51% (n = 1,200); AID 435028;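 active = mean inhibition across triplicate wells above the cutoff set by the earlier primary insulin-degrading enzyme screen, cut at about 16% in these data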;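 also: 0% = DMSO wells and 100% = 60 µM reference IDE inhibitor Ii1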
HEK293 tox: counter-screen for IDE inhibitors: cytotoxicity in HEK cells | shares compounds with IDE inh | HEK293 cytotoxicity, ATP luminescence | inhibition, % at 5.59 µM | actives 28% (n = 1,200) | AID 449730; in the data active = inhibition above about 22%;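 also: 0% = vehicle wells and 100% = reference cytotoxic drug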
FP fluor counter: fluorescent artifact in IDE inhibitor FP assay. AID 588718. shares compounds with IDE inh. IC50, µM. FP counterscreen for fluorescent artifacts, IDE probe project. 30 tested, under 10 active; call rule not given here
Numbers without * were called inactive.

`Cc1ccc2nc(/C(C#N)=C\c3ccc(N4CCOCC4)o3)[nH]c2c1` gave ASAP1 inh 7.2, PREPL inh -0.4, IDE inh 48.5*, ARFGAP1 inhibitor 9.8, IDE cell activ -138.6, IDE cell inh cf 25.9* and HEK293 tox 26.6*.
For CC(=O)c1cccc(OCC(=O)N2CCN(c3ccc(C(F)(F)F)cn3)CC2)c1 the results were ASAP1 inh -7.2, PREPL inh 5.5, IDE inh 22.3*, ARFGAP1 inhibitor 10.2, IDE cell activ -19.4, IDE cell inh cf 19.1* and HEK293 tox 5.9.
Screening Cc1ccc2[nH]c3c(Cl)ncnc3c2c1 returned ASAP1 inh 2.1, PREPL inh -5.5, IDE inh 3.4 and ARFGAP1 inhibitor -1.4.
`CN(C)c1ccc(/C=C(\C#N)C(=O)OCC(=O)N(C)C2CCS(=O)(=O)C2)cc1` (configuration not stated) gave ASAP1 inh 2.0, PREPL inh 6.8, IDE inh 16.5*, ARFGAP1 inhibitor -1.6, IDE cell activ -7.7, IDE cell inh cf 13.1 and HEK293 tox 4.1.
`COc1ccc2nc(N3CCN(C(=O)c4ccc5ncsc5c4)CC3)sc2c1` gave ASAP1 inh 8.2, PREPL inh 7.9, IDE inh 17.2*, ARFGAP1 inhibitor 8.5, IDE cell activ -20.1, IDE cell inh cf 10.6 and HEK293 tox 29.7*.
`O=Cc1ccc([B-](F)(F)F)o1` gave ASAP1 inh 0.9 and ARFGAP1 inhibitor -10.1.
Screening COc1cccc(C2C=C(c3ccc(Br)s3)Nc3ncnn32)c1OC (configuration not stated) returned PREPL inh -6.7, IDE inh 32.0*, IDE cell activ -50.1, IDE cell inh cf 5.6 and HEK293 tox 21.2.
Screening C=CCn1c(O)c(N=NC(=S)Nc2cccc(OC)c2)c2ccccc21 returned ASAP1 inh 10.6, PREPL inh 22.0, IDE inh 18.7*, ARFGAP1 inhibitor 2.3, IDE cell activ -5.9, IDE cell inh cf 7.2 and HEK293 tox 81.7*.
`O=C(CSc1nnc(-c2cccc(Cl)c2)n1Cc1ccco1)Nc1ccc2c(c1)OCCO2` gave FP fluor counter >54.7.
Screening CC(Oc1ccc(C#N)cc1)C(=O)c1ccc(F)c(F)c1 (configuration not stated) returned ASAP1 inh -3.6, PREPL inh -6.9, IDE inh 0.0, ARFGAP1 inhibitor 1.2 and IDE cell activ 1.9.
For N#C/C(=C/c1ccc(Sc2nc3ccccc3[nH]2)o1)c1ccccc1F the results were ASAP1 inh 1.1, PREPL inh -0.8, IDE inh -1.5, ARFGAP1 inhibitor -2.9 and IDE cell activ 3.2.
`O=C1NC(=S)SC1=Cc1cccs1` gave ASAP1 inh -5.2, ARFGAP1 inhibitor -17.4 and IDE cell activ -0.7.
O=C(N[C@H](C(=O)N1CCC[C@H]1C(=O)NCc1ccccc1)C1CCCCC1)c1ccc(Cl)cc1Cl was read as ASAP1 inh 2.3 and ARFGAP1 inhibitor 13.4.
CCN(CC(=O)Nc1cc(Cl)ccc1C)C(=O)c1oc2ccc(OC)cc2c1C was read as ASAP1 inh -6.8, PREPL inh -6.9, IDE inh -0.5, ARFGAP1 inhibitor -7.8 and IDE cell activ 3.2.
For CCCCSCc1[nH]c(=O)[nH]c1C(=O)CCCCC(=O)OCC the results were ASAP1 inh -14.6, PREPL inh -1.6, IDE inh -1.4, ARFGAP1 inhibitor -0.3 and IDE cell activ 0.2.
For CC(C)N1CCc2c(sc(NC(=S)NC(=O)c3ccccc3)c2C#N)C1 the results were ASAP1 inh 5.3, PREPL inh 62.0*, IDE inh 19.2*, ARFGAP1 inhibitor -2.5, IDE cell activ -12.9, IDE cell inh cf 10.6 and HEK293 tox 10.5.
For CCOc1ccccc1NC(=O)CN(c1ccc(OC)cc1OC)S(=O)(=O)c1ccccc1[N+](=O)[O-] the results were ASAP1 inh 5.1, PREPL inh -0.1, IDE inh 0.2, ARFGAP1 inhibitor 14.2 and IDE cell activ 11.1.
`CC(C)Cn1c(/C=C/c2ccco2)nc2ccccc21` gave ASAP1 inh -10.4, PREPL inh 3.6, IDE inh -0.1, ARFGAP1 inhibitor -0.5 and IDE cell activ -0.9.
Screening COc1cc(C2C(C#N)=C(N)Oc3cc(O)ccc32)cc2c1OCO2 (configuration not stated) returned ASAP1 inh -2.3, PREPL inh 9.8, IDE inh -4.4, ARFGAP1 inhibitor 6.3 and IDE cell activ -0.5.
For Clc1ccc2[nH]c3c(NCCN4CCOCC4)ncnc3c2c1 the results were ASAP1 inh 0.6, PREPL inh 10.3, IDE inh 19.4*, ARFGAP1 inhibitor 1.3, IDE cell activ -3.1, IDE cell inh cf 3.7 and HEK293 tox 15.8.
`COc1cc(C2C(C#N)=C(N)Oc3cc(N(C)C)ccc32)cc2c1OCO2` (configuration not stated) gave ASAP1 inh 12.5, PREPL inh 11.7, IDE inh 18.9*, ARFGAP1 inhibitor 5.0, IDE cell activ -19.9, IDE cell inh cf 14.5 and HEK293 tox 67.1*.
`O=C(Cc1cccc(NC(=O)C2CCCN(C(=O)C3CCCCC3)C2)c1)Nc1ccc(C(=O)N2CCCCC2)cc1` (configuration not stated) gave ASAP1 inh -12.2, ARFGAP1 inhibitor 14.8 and IDE cell activ -0.4.
For Cc1cc(C)cc([C@H]2C[C@]34CN(C(=O)OC(C)(C)C)S(=O)(=O)[C@H]3C[C@H]2O4)c1 the results were ASAP1 inh 8.5 and ARFGAP1 inhibitor -3.9.
COC(=O)C1=C(C)N=c2s/c(=C/c3ccoc3)c(=O)n2C1c1ccccc1 (configuration not stated) was read as PREPL inh -23.1, IDE inh 27.8*, IDE cell activ -9.5, IDE cell inh cf 28.6* and HEK293 tox 14.0.
CCOC(=O)c1ccc(/C=C2/C=C(c3ccccc3)N(c3ccc(Cl)c(C(=O)O)c3)C2=O)cc1 was read as ASAP1 inh -10.7, PREPL inh 9.2, IDE inh 16.6*, ARFGAP1 inhibitor -0.3, IDE cell activ -7.3, IDE cell inh cf 44.4* and HEK293 tox 84.1*.
